# Measured values gathered from unrelated publications.
# Lines come from different studies, so protocols differ.
# Observed: metabolic stability
# Species: human
Structure (SMILES),matrix,concentration,pH,notes,half-life
CCCCCCCCCCCCCCCC(=O)NCCOC(=O)C[C@@H](CN)CC(C)C,liver microsomes,1 µM,pH 7.4,,60.3 min
O=c1c2ccccc2[nH]c2cc(Oc3ccc(OC(F)(F)F)cc3)ccc12,liver microsomes,1 µM,pH 7.4,,> 60 min
Cc1cccc(CNC(=O)c2cn(CCNC(=O)c3ccccc3Sc3c([N+](=O)[O-])ncn3C)c3cc4c(cc3c2=O)OCO4)n1,blood,1 µM,,whole blood,509 min
OCc1ccc(-c2nn(Cc3ccccc3)c3ccccc23)o1,liver microsomes,,,,7 min
O=c1c2c([nH]c3ccc(F)c(Oc4ccc(OC(F)(F)F)cc4)c13)CCCC2,liver microsomes,1 µM,pH 7.4,,14.9 min
O=C1CCC(N2Cc3cc(C4CCN(Cc5ccccc5)CC4)ccc3C2=O)C(=O)N1 (stereo not drawn),liver microsomes,1 µM,,,> 60 min
Cc1[nH]c(C)c(S(=O)(=O)Nc2ccc(C(F)(F)F)c(Cl)c2)c1C(=O)N1CCC(F)(F)C1,liver microsomes,,,,10.2 min
COc1cc(-c2cc(C(C)=O)n3ccccc23)c(OC)cc1Cn1ccnc1,liver microsomes,,pH 7.4,,> 120 min
O=c1c2c([nH]c3cc(Nc4ccc(OC(F)(F)F)cc4)ccc13)CCCC2,liver microsomes,1 µM,pH 7.4,,20.7 min
COCC(=O)OCc1cc2[nH]c(=S)n(Cc3cccnc3)c(=O)c2cc1Cl,liver microsomes,1 µM,pH 7.4,,< 5 min
C=CCn1c(=O)c2cnc(Nc3ccc(N4CCN(C)CC4)cc3)nc2n1-c1ccc2c(n1)[C@@](O)(CC)CC2,hepatocytes,,,,93 min
CN(C)CC(=O)OCc1cc2[nH]c(=S)n(Cc3cccnc3)c(=O)c2cc1Cl,liver microsomes,1 µM,pH 7.4,,< 5 min
CCCCN(CCCC)CCCOc1ccc2c(=O)c3c([nH]c2c1)CCCC3,liver microsomes,1 µM,pH 7.4,,15.1 min
Cc1ncsc1-c1ccc([C@H](CC(=O)N2CCN(c3ccc(C#Cc4ccc(C(=O)N5CCC(n6cc(-c7ccc8c(c7)CCN8C(=O)Cc7cccc(OC(F)(F)F)c7)c7c(N)ncnc76)CC5)cc4)cn3)CC2)NC(=O)[C@@H]2C[C@@H](O)CN2C(=O)[C@@H](NC(=O)C2(F)CC2)C(C)(C)C)cc1,hepatocytes,1 µM,,,> 120 min
CC(C)NCC(O)COc1cccc2ccccc12 (racemic),liver microsomes,2 µM,pH 7.4,,68.2 min
O=c1c2ccc(Oc3cccc(OC(F)(F)F)c3)cc2[nH]c2cc(Cl)cc(F)c12,liver microsomes,1 µM,pH 7.4,,> 60 min
NCc1ccc(-c2nn(Cc3ccccc3)c3ccccc23)o1,liver microsomes,,,,34 min
O=c1c2ccc(Oc3ccccc3OC(F)(F)F)cc2[nH]c2cc(Cl)cc(F)c12,liver microsomes,1 µM,pH 7.4,,> 60 min
c1ccc(Oc2ccc(Nc3c4c(nc5ccccc35)CCC4)cc2)cc1,liver microsomes,0.5 µM,,,57 min
CCCN(CCC)CCCOc1ccc2c(=O)c3c([nH]c2c1)CCCC3,liver microsomes,1 µM,pH 7.4,,37.3 min
CCN(CC)CCNC(=O)c1c(C)[nH]c(/C=C2\C(=O)Nc3ccc(F)cc32)c1C,liver microsomes,1 µM,pH 7.4,,1630 min
O=C(O)Cc1ccccc1Nc1c(Cl)cccc1Cl,liver microsomes,1 µM,,,12 min
O=c1c2cc(Cl)ccc2[nH]c(=S)n1Cc1cccnc1,liver microsomes,1 µM,pH 7.4,,> 186 min
Nc1nnc(-c2ccccc2O)cc1N1CCN(Cc2ccc(N3CCN(CCOc4cccc5c4C(=O)N(C4CCC(=O)NC4=O)C5=O)CC3)c(F)c2)CC1 (stereo not drawn),liver microsomes,1 mM,,,35 min
O=c1c2c([nH]c3ccc(Oc4ccc(OC(F)(F)F)cc4)cc13)CCCC2,liver microsomes,1 µM,pH 7.4,,25.1 min
CONC(=O)c1cccc2c1cc(C)n2-c1nc2c(c(NCc3ccccc3)n1)CCCN2,liver microsomes,1 µM,pH 7.4,,13.3 min
O=c1c2cc(Cl)ncc2[nH]c(=S)n1Cc1cccnc1,liver microsomes,1 µM,pH 7.4,,> 186 min
